{
  "source": "ChEMBL document CHEMBL1128434",
  "about": "“Gonadotropin-releasing hormone antagonists: novel members of the azaline B family” (1995)",
  "key": {"[1]": {"biological_target": "T1, Gonadotropin-releasing hormone receptor (Rattus norvegicus) (UniProt P30969)", "T1 sequence (whole entry)": "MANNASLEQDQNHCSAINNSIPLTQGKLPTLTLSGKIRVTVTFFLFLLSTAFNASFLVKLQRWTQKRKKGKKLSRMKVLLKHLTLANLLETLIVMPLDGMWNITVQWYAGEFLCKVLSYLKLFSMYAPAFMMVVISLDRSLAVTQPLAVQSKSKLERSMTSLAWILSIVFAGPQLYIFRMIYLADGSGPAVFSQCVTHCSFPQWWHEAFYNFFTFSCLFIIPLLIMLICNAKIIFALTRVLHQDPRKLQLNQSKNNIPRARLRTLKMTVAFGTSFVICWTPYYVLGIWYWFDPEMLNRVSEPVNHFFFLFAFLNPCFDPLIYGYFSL", "test": "Effect in the anti ovulatory assay (AOA) in rats expressed as no. of rats ovulating/No of rats treated at 2.5 mg; 0/8", "assay_type": "functional"}, "[2]": {"biological_target": "T1, Gonadotropin-releasing hormone receptor (Rattus norvegicus)", "test": "Duration of action measured using castrated male rat assay to inhibit luteinizing hormone release.; fully active at 72 hr", "assay_type": "functional"}, "[3]": {"organism": "Rattus norvegicus", "test": "Effect in the anti ovulatory assay (AOA) in rats expressed as no. of rats ovulating/No of rats treated at 1.0 mg; 3/9", "assay_type": "functional"}, "[4]": {"organism": "Rattus norvegicus", "test": "Effect in the anti ovulatory assay (AOA) in rats expressed as no. of rats ovulating/No of rats treated at 10 mg; 1/6", "assay_type": "functional"}, "[5]": {"organism": "Rattus norvegicus", "test": "Effect in the anti ovulatory assay (AOA) in rats expressed as no. of rats ovulating/No of rats treated at 2.5 mg; 2/7", "assay_type": "functional"}, "[6]": {"organism": "Rattus norvegicus", "test": "Effect in the anti ovulatory assay (AOA) in rats expressed as no. of rats ovulating/No of rats treated at 2.5 mg; 0/7", "assay_type": "functional"}, "[7]": {"organism": "Rattus norvegicus", "test": "Effect in the anti ovulatory assay (AOA) in rats expressed as no. of rats ovulating/No of rats treated at 1.0 mg; 5/13", "assay_type": "functional"}, "[8]": {"organism": "Rattus norvegicus", "test": "Effect in the anti ovulatory assay (AOA) in rats expressed as no. of rats ovulating/No of rats treated at 0.5 mg; 6/7", "assay_type": "functional"}, "[9]": {"organism": "Rattus norvegicus", "test": "Effect in the anti ovulatory assay (AOA) in rats expressed as no. of rats ovulating/No of rats treated at 0.5 mg; 8/8", "assay_type": "functional"}, "[10]": {"organism": "Rattus norvegicus", "test": "Effect in the anti ovulatory assay (AOA) in rats expressed as no. of rats ovulating/No of rats treated at 1.0 mg; 4/8", "assay_type": "functional"}, "[11]": {"organism": "Rattus norvegicus", "test": "Effect in the anti ovulatory assay (AOA) in rats expressed as no. of rats ovulating/No of rats treated at 100 mg; 0/4", "assay_type": "functional"}, "[12]": {"organism": "Rattus norvegicus", "test": "Effect in the anti ovulatory assay (AOA) in rats expressed as no. of rats ovulating/No of rats treated at 25 mg; 2/8", "assay_type": "functional"}, "[13]": {"organism": "Rattus norvegicus", "test": "Effect in the anti ovulatory assay (AOA) in rats expressed as no. of rats ovulating/No of rats treated at 50 mg; 4/4", "assay_type": "functional"}, "[14]": {"biological_target": "T1, Gonadotropin-releasing hormone receptor (Rattus norvegicus)", "test": "In vitro potency to inhibit GnRH-mediated LH secretion by cultured pituitary cells relative to [Ac-delta-Pro1,DFpa2,DTrp36]GnRH.", "assay_type": "functional, cell-based", "conditions": "Pituitary gland cell", "summary_of_the_method": "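Dispersed rat pituitary cells in culture; antagonist inhibition of GnRH-stimulated LH secretion. Potency expressed relative to standard antagonist [Ac-Δ3Pro1,D4FPhe2,DTrp3,6]GnRH taken as 1.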"}},
  "data": [
    {"compound": "CC(=O)N[C@H](Cc1ccc2ccccc2c1)C(=O)N[C@H](Cc1ccc(Cl)cc1)C(=O)N[C@H](Cc1cccnc1)C(=O)N[C@@H](CO)C(=O)N[C@@H](Cc1ccc(NC=O)cc1)C(=O)N[C@H](Cc1ccc(NC=O)cc1)C(=O)N[C@@H](CC(C)C)C(=O)N[C@@H](CCCCNC(C)C)C(=O)N1CCC[C@H]1C(=O)N[C@H](C)N", "values": [
      {"measurement": "No. of rats ovulated", "setting": "[1]", "result": 0},
      {"measurement": "Duration of action", "setting": "[2]", "result": 72, "unit": "h"},
      {"measurement": "No. of rats ovulated", "setting": "[3]", "result": 3}
    ]},
    {"compound": "CC(=O)N[C@H](Cc1ccc(N)cc1)C(=O)N[C@H](Cc1ccc(Cl)cc1)C(=O)N[C@H](Cc1cccnc1)C(=O)N[C@@H](CO)C(=O)N[C@@H](Cc1ccc(Nc2n[nH]c(N)n2)cc1)C(=O)N[C@H](Cc1ccc(Nc2n[nH]c(N)n2)cc1)C(=O)N[C@@H](CC(C)C)C(=O)N[C@@H](CCCCNC(C)C)C(=O)N1CCC[C@H]1C(=O)N[C@H](C)N", "values": [
      {"measurement": "No. of rats ovulated", "setting": "[4]", "result": 1}
    ]},
    {"compound": "CC(=O)N[C@H](Cc1ccc2ccccc2c1)C(=O)N[C@H](Cc1ccc(Cl)cc1)C(=O)N[C@H](Cc1cccnc1)C(=O)N[C@@H](CO)C(=O)N(C)[C@@H](Cc1ccc(O)cc1)C(=O)N[C@H](Cc1ccc(Nc2n[nH]c(N)n2)cc1)C(=O)N[C@@H](CC(C)C)C(=O)N[C@@H](CCCCNC(C)C)C(=O)N1CCC[C@H]1C(=O)N[C@H](C)N", "values": [
      {"measurement": "No. of rats ovulated", "setting": "[5]", "result": 2}
    ]},
    {"compound": "CC(=O)Nc1ccc(C[C@H](NC(=O)[C@H](CO)NC(=O)[C@@H](Cc2cccnc2)NC(=O)[C@@H](Cc2ccc(Cl)cc2)NC(=O)[C@@H](Cc2ccc3ccccc3c2)NC(C)=O)C(=O)N[C@H](Cc2ccc(NC(C)=O)cc2)C(=O)N[C@@H](CC(C)C)C(=O)N[C@@H](CCCCNC(C)C)C(=O)N2CCC[C@H]2C(=O)N[C@H](C)N)cc1", "values": [
      {"measurement": "No. of rats ovulated", "setting": "[6]", "result": 0},
      {"measurement": "Duration of action", "setting": "[2]", "result": 72, "unit": "h"},
      {"measurement": "No. of rats ovulated", "setting": "[7]", "result": 5},
      {"measurement": "No. of rats ovulated", "setting": "[8]", "result": 6}
    ]},
    {"compound": "CC(=O)N[C@H](Cc1ccc2ccccc2c1)C(=O)N[C@H](Cc1ccc(Cl)cc1)C(=O)N[C@H](Cc1cccnc1)C(=O)N[C@@H](CO)C(=O)N[C@@H](Cc1ccc(NC(=O)c2cnccn2)cc1)C(=O)N[C@H](Cc1ccc(NC(=O)c2cnccn2)cc1)C(=O)N[C@@H](CC(C)C)C(=O)N[C@@H](CCCCNC(C)C)C(=O)N1CCC[C@H]1C(=O)N[C@H](C)N", "values": [
      {"measurement": "No. of rats ovulated", "setting": "[9]", "result": 8},
      {"measurement": "No. of rats ovulated", "setting": "[10]", "result": 4}
    ]},
    {"compound": "CC[C@H](C)[C@H](NC(=O)[C@H](CC(C)C)NC(=O)[C@@H](Cc1ccc(Nc2n[nH]c(N)n2)cc1)NC(=O)[C@H](Cc1ccc(Nc2n[nH]c(N)n2)cc1)N(C)C(=O)[C@H](CO)NC(=O)[C@@H](Cc1cccnc1)NC(=O)[C@@H](Cc1ccc(Cl)cc1)NC(=O)[C@@H](Cc1ccc2ccccc2c1)NC(C)=O)C(=O)N1CCC[C@H]1C(=O)N[C@H](C)N", "values": [
      {"measurement": "No. of rats ovulated", "setting": "[11]", "result": 0},
      {"measurement": "No. of rats ovulated", "setting": "[12]", "result": 2}
    ]},
    {"compound": "CC(=O)N[C@H](Cc1ccc2ccccc2c1)C(=O)N[C@H](Cc1ccc(Cl)cc1)C(=O)N[C@H](Cc1cccnc1)C(=O)N[C@@H](CO)C(=O)N[C@@H](Cc1ccc(NC(=O)Nc2ccccc2Cl)cc1)C(=O)N[C@H](Cc1ccc(NC(=O)Nc2ccccc2Cl)cc1)C(=O)N[C@@H](CC(C)C)C(=O)N[C@@H](CCCCNC(C)C)C(=O)N1CCC[C@H]1C(=O)N[C@H](C)N", "values": [
      {"measurement": "No. of rats ovulated", "setting": "[13]", "result": 4},
      {"measurement": "Relative potency", "setting": "[14]", "result": 0.1}
    ]}
  ]
}
